Data as given in ChEMBL document CHEMBL4177662, “Phosphamide-containing diphenylpyrimidine analogues (PA-DPPYs) as potent focal adhesion kinase (FAK) inhibitors with enhanced activity against pancreatic cancer cell lines” (Bioorg Med Chem, 2017).

Legend:
ASPC1 [1] = assay: Antiproliferative activity against human Aspc-1 cells after 72 hrs by MTT assay; type: functional, cell-based; conditions: ASPC1, 72 h
How it was run: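 Cells grown in DMEM with 10% FBS and 1% penicillin-streptomycin at 37 °C, 5% CO2. Seeded at 4,000 to 5,000 cells/well, cultured one day, then exposed to compounds for 72 h at 1.25 to 40 μmol/L, five replicates per concentration. MTT absorbance read at 570 nm. IC50 from five-point dose-response curves; mean of at least three separate experiments.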

ASPC1 [2] = assay: Antiproliferative activity against human Aspc-1 cells assessed as cell viability at 0.5 uM after 48 hrs by MTT assay (reference value: 98.1%); type: functional; conditions: ASPC1, 48 h, read-out: Activity
ASPC1 [3] = assay: Induction of apoptosis in human Aspc-1 cells assessed as viable cells at 2.5 uM after 72 hrs by Annexin V-FITC/propidium iodide staining-based flow cytometry (reference value: 100%); type: functional; conditions: ASPC1, 72 h, read-out: Activity
How it was run: (§1)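 AsPC-1 cells (3 to 5×10^5 per well) were treated with DMSO solvent control or compound for 72 h in medium with 5% FBS. Cells were then stained with Annexin V-FITC and propidium iodide and analysed by flow cytometry. One representative experiment shown.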

ASPC1 [4] = assay: Cell cycle arrest in human Aspc-1 cells assessed as accumulation at G2/M phase at 1 uM after 72 hrs by propidium iodide staining-based flow cytometry (reference value: 0.89%); type: functional
ASPC1 [5] = assay: Induction of apoptosis in human Aspc-1 cells assessed as viable cells at 5 uM after 72 hrs by Annexin V-FITC/propidium iodide staining-based flow cytometry (reference value: 100%); type: functional; conditions: ASPC1, 72 h, read-out: Activity; how it was run: as §1
ASPC1 [6] = assay: Antiproliferative activity against human Aspc-1 cells assessed as cell viability at 4 uM after 48 hrs by MTT assay (reference value: 98.1%); type: functional; conditions: ASPC1, 48 h, read-out: Activity
PANC-1 (human) [7] = assay: Antiproliferative activity against human PANC-1 cells assessed as cell viability at 8 uM after 24 hrs by MTT assay (reference value: 100%); conditions: PANC-1, 24 h
ASPC1 [8] = assay: Cell cycle arrest in human Aspc-1 cells assessed as accumulation at G0/G1 phase at 1 uM after 72 hrs by propidium iodide staining-based flow cytometry (reference value: 39.41%); type: functional
[9] = molecular target: T1, Tyrosine-protein kinase JAK3 (Homo sapiens) (UniProt P52333); assay: Inhibition of recombinant GST-tagged human JAK3 catalytic domain (781 to 1124 residues) expressed in baculovirus expression system at 100 nM relative to control
T1 sequence (whole entry): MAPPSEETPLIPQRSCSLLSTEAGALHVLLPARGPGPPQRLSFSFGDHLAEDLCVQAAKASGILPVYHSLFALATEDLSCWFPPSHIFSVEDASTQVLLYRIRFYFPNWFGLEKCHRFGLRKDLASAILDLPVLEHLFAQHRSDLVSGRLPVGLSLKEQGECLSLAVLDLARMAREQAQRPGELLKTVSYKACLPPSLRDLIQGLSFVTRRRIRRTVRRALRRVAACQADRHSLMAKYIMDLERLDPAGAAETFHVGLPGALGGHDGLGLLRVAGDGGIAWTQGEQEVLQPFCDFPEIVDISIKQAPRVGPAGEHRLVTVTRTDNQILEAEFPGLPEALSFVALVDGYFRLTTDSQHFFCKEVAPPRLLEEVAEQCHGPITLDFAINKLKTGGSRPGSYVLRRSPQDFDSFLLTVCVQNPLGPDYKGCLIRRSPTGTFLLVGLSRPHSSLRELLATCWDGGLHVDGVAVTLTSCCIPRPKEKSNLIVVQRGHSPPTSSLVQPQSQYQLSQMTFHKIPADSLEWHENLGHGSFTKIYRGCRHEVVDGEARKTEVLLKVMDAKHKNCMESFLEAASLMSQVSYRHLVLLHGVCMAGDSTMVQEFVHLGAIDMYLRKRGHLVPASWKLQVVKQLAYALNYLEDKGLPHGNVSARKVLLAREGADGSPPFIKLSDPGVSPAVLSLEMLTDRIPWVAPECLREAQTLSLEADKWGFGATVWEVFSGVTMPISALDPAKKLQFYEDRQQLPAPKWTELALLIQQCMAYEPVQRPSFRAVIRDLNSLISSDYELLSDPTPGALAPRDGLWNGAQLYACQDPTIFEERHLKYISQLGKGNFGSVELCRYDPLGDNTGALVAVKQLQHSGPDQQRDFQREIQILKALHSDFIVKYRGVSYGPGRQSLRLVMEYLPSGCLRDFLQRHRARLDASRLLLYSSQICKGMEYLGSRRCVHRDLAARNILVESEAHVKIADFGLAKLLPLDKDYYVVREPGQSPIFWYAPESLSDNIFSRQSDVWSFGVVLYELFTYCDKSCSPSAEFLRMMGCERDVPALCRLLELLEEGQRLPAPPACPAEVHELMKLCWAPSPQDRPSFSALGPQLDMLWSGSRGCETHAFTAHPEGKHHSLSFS
How it was run: (§2)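 SelectScreen biochemical kinase profiling service; percent inhibition of each kinase at a single compound concentration of 100 nM.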

ASPC1 [10] = assay: Antiproliferative activity against human Aspc-1 cells assessed as cell viability at 8 uM after 24 hrs by MTT assay (reference value: 100%); type: functional; conditions: ASPC1, 24 h, read-out: Activity
[11] = molecular target: Tyrosine-protein kinase receptor UFO (Homo sapiens) (UniProt P30530); assay: Inhibition of GST-tagged human AXL (473 end residues) at 100 nM relative to control; how it was run: as §2
[12] = molecular target: Protein-tyrosine kinase 2-beta (Homo sapiens) (UniProt Q14289); assay: Inhibition of recombinant full length GST-tagged human PYK2 cytoplasmic domain expressed in baculovirus expression system at 100 nM relative to control; how it was run: as §2
[13] = molecular target: Epidermal growth factor receptor (Homo sapiens) (UniProt P00533); assay: Inhibition of recombinant GST-tagged human EGFR cytoplasmic domain (668 to 1210 residues) expressed in baculovirus expression system at 100 nM relative to control
How it was run: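 Part of a small kinase-panel profile run by an outsourced biochemical profiling service. The test compound was given at a single concentration of 100 nM, and activity was reported as percent inhibition rate.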

PANC-1 (human) [14] = assay: Antiproliferative activity against human PANC-1 cells assessed as cell viability at 8 uM after 48 hrs by MTT assay (reference value: 98.8%); conditions: PANC-1, 48 h
ASPC1 [15] = assay: Antiproliferative activity against human Aspc-1 cells assessed as cell viability at 4 uM after 24 hrs by MTT assay (reference value: 100%); type: functional; conditions: ASPC1, 24 h, read-out: Activity
BXPC-3 = assay: Antiproliferative activity against human BxPC3 cells assessed as cell viability at 0.5 uM after 24 hrs by MTT assay (reference value: 100%); type: functional; conditions: BXPC-3, 24 h, read-out: Activity
ASPC1 [16] = assay: Induction of apoptosis in human Aspc-1 cells assessed as late apoptotic cells at 5 uM after 72 hrs by Annexin V-FITC/propidium iodide staining-based flow cytometry (reference value: 0%); type: functional; how it was run: as §1
ASPC1 [17] = assay: Antiproliferative activity against human Aspc-1 cells assessed as cell viability at 0.5 uM after 72 hrs by MTT assay (reference value: 97%); type: functional; conditions: ASPC1, 72 h, read-out: Activity

Chain of Protein-tyrosine kinase 2-beta (Homo sapiens) (Q14289 whole entry, looked up, the tested form may be a part): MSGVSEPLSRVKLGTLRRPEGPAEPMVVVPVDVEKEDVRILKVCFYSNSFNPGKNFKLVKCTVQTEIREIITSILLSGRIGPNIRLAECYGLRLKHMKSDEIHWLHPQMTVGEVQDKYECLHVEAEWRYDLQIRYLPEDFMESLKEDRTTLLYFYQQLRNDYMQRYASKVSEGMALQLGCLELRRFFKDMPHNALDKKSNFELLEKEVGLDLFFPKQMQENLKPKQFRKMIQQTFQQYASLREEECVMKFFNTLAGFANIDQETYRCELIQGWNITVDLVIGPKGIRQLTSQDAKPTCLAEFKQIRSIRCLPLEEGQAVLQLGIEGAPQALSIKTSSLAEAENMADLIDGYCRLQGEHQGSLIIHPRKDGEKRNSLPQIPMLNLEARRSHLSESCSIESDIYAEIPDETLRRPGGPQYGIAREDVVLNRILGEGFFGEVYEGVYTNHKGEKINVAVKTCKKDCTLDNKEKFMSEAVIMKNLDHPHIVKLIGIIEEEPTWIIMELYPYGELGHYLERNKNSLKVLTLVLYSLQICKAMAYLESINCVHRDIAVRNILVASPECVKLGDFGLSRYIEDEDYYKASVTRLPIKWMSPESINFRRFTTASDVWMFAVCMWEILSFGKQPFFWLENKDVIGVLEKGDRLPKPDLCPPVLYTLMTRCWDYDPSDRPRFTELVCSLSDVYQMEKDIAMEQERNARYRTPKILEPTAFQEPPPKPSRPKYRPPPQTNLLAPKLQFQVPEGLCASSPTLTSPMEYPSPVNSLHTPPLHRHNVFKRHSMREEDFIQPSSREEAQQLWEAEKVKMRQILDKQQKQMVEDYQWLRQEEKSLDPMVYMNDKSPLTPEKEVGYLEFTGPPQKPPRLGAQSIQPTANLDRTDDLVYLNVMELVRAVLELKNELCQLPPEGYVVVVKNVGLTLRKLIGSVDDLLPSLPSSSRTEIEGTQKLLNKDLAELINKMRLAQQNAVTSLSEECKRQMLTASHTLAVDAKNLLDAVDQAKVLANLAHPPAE
Chain of Tyrosine-protein kinase receptor UFO (Homo sapiens) (P30530 whole entry, the tested form may be a part): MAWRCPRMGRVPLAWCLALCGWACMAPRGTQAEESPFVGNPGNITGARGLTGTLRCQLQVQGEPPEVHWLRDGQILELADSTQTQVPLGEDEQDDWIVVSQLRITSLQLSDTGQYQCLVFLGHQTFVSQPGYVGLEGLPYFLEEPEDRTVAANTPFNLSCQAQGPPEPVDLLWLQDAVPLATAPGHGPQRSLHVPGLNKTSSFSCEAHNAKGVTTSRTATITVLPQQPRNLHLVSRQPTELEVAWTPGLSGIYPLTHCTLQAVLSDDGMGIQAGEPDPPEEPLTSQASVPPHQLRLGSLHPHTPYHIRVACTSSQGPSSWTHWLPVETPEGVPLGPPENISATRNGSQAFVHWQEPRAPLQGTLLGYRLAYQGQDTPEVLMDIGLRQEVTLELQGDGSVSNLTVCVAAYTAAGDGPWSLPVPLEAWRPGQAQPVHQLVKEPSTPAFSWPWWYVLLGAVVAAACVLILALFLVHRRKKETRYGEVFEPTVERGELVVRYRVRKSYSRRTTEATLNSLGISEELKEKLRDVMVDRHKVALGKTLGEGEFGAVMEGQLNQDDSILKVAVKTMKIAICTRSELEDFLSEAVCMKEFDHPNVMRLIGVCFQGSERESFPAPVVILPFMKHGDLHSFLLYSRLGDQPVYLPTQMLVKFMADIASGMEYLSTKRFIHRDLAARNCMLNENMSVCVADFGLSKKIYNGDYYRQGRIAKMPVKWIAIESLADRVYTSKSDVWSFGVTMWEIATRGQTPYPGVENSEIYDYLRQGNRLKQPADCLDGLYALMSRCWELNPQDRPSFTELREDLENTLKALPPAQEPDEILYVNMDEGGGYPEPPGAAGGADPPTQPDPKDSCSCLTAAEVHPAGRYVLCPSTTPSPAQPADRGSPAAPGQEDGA
Chain of Epidermal growth factor receptor (Homo sapiens) (P00533 whole entry, the tested form may be a part): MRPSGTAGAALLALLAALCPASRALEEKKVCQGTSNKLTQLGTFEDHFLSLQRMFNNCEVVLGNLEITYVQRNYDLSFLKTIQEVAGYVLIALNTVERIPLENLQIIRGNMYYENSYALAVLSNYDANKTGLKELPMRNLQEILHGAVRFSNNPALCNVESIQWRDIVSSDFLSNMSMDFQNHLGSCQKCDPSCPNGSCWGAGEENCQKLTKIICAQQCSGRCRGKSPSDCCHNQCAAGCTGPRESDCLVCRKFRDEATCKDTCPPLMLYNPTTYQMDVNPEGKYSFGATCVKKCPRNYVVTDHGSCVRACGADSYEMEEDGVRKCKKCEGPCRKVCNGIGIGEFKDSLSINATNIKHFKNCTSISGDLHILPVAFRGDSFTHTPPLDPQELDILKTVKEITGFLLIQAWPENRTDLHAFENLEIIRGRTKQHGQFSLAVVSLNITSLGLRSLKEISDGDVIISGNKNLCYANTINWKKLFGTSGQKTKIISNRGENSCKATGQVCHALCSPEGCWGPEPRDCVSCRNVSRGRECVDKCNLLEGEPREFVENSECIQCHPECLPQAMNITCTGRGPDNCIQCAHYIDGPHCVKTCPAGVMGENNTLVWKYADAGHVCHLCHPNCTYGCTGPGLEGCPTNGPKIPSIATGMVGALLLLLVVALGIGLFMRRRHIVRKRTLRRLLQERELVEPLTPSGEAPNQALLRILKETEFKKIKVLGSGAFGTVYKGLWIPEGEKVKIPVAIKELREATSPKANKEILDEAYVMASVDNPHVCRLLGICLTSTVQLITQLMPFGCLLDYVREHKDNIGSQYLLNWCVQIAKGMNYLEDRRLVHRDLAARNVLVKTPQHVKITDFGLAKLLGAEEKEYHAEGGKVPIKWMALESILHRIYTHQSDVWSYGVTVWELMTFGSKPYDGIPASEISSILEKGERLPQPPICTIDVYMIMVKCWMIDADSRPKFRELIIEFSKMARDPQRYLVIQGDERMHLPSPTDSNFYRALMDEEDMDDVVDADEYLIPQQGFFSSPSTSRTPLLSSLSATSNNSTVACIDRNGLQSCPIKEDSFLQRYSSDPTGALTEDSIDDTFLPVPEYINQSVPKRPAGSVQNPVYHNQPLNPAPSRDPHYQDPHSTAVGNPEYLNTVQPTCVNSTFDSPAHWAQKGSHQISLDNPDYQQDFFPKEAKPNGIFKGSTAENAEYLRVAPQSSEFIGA

SMILES: CCOP(=O)(CCCOc1ccc(Nc2ncc([N+](=O)[O-])c(Nc3ccccc3C(=O)NC)n2)cc1)N1CCOCC1 (stereo not drawn)
- IC50 (ASPC1 [1]): 1660 nM
- viability at 0.5 µM (ASPC1 [2]): 97.4%
- viability at 2.5 µM (ASPC1 [3]): 55.3%
- Activity (ASPC1 [4]): 13%
- viability at 5 µM (ASPC1 [5]): 40.1%
- viability at 4 µM (ASPC1 [6]): 47.7%
- viability at 8 µM (PANC-1 (human) [7]): 87.3%
- Activity (ASPC1 [8]): 38.6%
- inhibition [9]: 26%
- viability at 8 µM (ASPC1 [10]): 56.8%
- inhibition [11]: 60%
- inhibition [12]: 71%
- inhibition [13]: 22%
- viability at 8 µM (PANC-1 (human) [14]): 29.5%
- viability at 4 µM (ASPC1 [15]): 68%
- viability at 0.5 µM (BXPC-3): 98%
- Activity (ASPC1 [16]): 40.3%
- viability at 0.5 µM (ASPC1 [17]): 94.4%
